The values below come from PubChem BioAssay AID540295 (The Scripps Research Institute Molecular Screening Center, 2011).

Out of some 360,000 compounds screened, about 1,700 (0.47%) were called active. What follows is part of a selection rich in actives, with near analogues and random picks from the rest. Values without a mark were called inactive.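 The calls were made as follows: active = inhibition above its plate's cutoff, the mean of tested wells on that plate plus 3 SD (cut at about 29% in these data); inactive = the rest.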

For orientation: inhibition means the change of the read-out against control, counted positive when it falls.

In the experiment the target is Melanocortin receptor 4 (Homo sapiens) (UniProt P32245). As to the kind of experiment: MC4R antagonists of cAMP signaling, primary screen, cell-based, TR-FRET, antagonist arm of biased-ligand search (AID 540295).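 Also: 0% = Melanotan II alone and 100% = Melanotan II plus saturating MCL0020.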 The note with it: MC4R-expressing cells, MTII-stimulated cAMP, LANCE TR-FRET; at 6.5 µM; hits give high values. The method in brief: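 Assay system: U2OS cells stably expressing human melanocortin 4 receptor (MC4R) / Dosing: 6.5 µM / Timing: compound 30 min, challenge 1 h, detection 1 h / Measured by: Eu-cAMP/anti-cAMP TR-FRET, emission 671 nm / Replicates: singlicate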
Sequence of Melanocortin receptor 4 (Homo sapiens) (P32245 whole entry, looked up): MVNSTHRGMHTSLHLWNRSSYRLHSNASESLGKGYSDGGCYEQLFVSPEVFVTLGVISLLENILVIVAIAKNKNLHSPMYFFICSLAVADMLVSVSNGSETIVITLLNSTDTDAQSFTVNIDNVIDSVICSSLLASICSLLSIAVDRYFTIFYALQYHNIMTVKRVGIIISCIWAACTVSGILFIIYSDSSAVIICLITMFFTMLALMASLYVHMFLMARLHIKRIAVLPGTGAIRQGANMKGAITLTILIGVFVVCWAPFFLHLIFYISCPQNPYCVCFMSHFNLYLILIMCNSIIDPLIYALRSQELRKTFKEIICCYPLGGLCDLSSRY
(In TR-FRET formats the signal depends on donor and acceptor labels being close together.)
As to `CS/C(=C\C(=O)c1ccco1)Nc1ccccc1Cl`, the inhibition was 12.1%. Regarding `O=C(Nc1cc(C(F)(F)F)ccc1Cl)c1cc2nc3c(c(C(F)(F)F)n2n1)CCCC3`, the inhibition was 2.12%. For `O=S(=O)(c1ccc(SCc2ccc(Br)cc2)nc1)N1CCOCC1`, the inhibition is 5.21%.

On to `Cc1ccc(S(=O)(=O)N(CC(=O)N/N=C/c2ccc(F)cc2)c2cccc3cccnc23)cc1`, for which the inhibition is 15.1%. Take `COc1ccc(Cl)cc1NC(=O)NCC1CCN(Cc2ccccc2F)CC1`: the inhibition is 3.98%. `CNC(=O)C1CN(C(=O)c2cccc(S(=O)(=O)N3CCc4ccccc43)c2)c2ccccc2O1` (stereo not drawn): the inhibition was 5.06%.

Take `COc1ccc2sc(-c3ccc(S(C)(=O)=O)cc3)c(C#Cc3cncn3C)c2c1`: the inhibition is 12.3%.

In the case of `Cc1cc(=O)oc2cc(NC(=O)C3CC(=O)N(Cc4ccccc4)C3)ccc12` (stereo not drawn), the inhibition is 15.7%. For the molecule `CC(C)Cc1nc(N2CCOCC2)c(C#N)c2c1CCC2`, the inhibition is 8.79%. As to `NC1=NC(=O)S/C1=C\c1ccc(O)cc1`, the inhibition is -45.1%. On to `Cc1ccccc1N1CCN(C2CCCN(C(=O)c3cn4c(C)cccc4n3)C2)CC1` (stereo not drawn), for which the inhibition was -0.92%. Turning to `COc1ccc(-c2ccc(CCC(=O)O)n2-c2ccc(O)cc2)cc1`, the inhibition is 1%. For `COc1ccc(C(C)C)cc1S(=O)(=O)Nc1ncn[nH]1` the value was 32.9% (active); for `CCOC(=O)C1CCN(Cc2nnc(-c3cccc(Br)c3)o2)CC1`, 7.07%.

Turning to `O=C1c2ccccc2C(=O)N1CCc1nn[nH]n1`, the inhibition was 14.6%. For `O=C(N/N=C\c1ccc(-c2ccc(Cl)c(Cl)c2)o1)C(=O)N1CCCC1` the value was 4.11%. On to `CN(C)c1ccc(C2Nc3ccccc3C(=O)N2NS(=O)(=O)c2ccccc2)cc1` (stereo not drawn), for which the inhibition is -6.61%. Then `COC(=O)c1sc(NC(=O)COC(=O)C2CCC2)c(C(=O)OC)c1C`, with 3.01%. For `COC(=O)C1=C(C(=O)OC)C(c2cc([N+](=O)[O-])ccc2O)c2sc(=O)[nH]c2S1` (stereo not drawn) the value was 33.3% (active); for `COc1ccc(C(=O)OCC(=O)NCC2CCCO2)cc1[N+](=O)[O-]` (stereo not drawn), 1.35%. With `Cc1cccc(-n2ncc(Cl)c(Cl)c2=O)c1`, the inhibition is 27.8%.

Consider `CC(C)(C)OC(=O)N1CCC(NC(=O)c2[nH]cnc2C(=O)N[C@@H](Cc2ccccc2)C(=O)OCc2ccccc2)CC1`, for which the inhibition is 35.5% (active). As to `O=C(c1ccccc1)N1CCN(c2cc(-c3ccccc3)nc3cc(-c4cccc(Cl)c4)nn23)CC1`, the inhibition was 1.52%. Regarding `CN(CCC#N)c1ncnc2scc(-c3ccccc3)c12`, the inhibition was -6.59%. Consider `CC1(C)C(=O)Nc2ccccc2N1C(=O)COC(=O)Cn1cnc2ccccc2c1=O`, for which the inhibition was 13.1%. Take `CCOC(=O)c1c(-c2ccccc2)oc2cc(Br)c(O)c(C=O)c12`: the inhibition is 93% (active). `C#Cc1cc(N2CCN(C(=O)c3ccoc3)CC2)n2nc(-c3cccc(Cl)c3)cc2n1`: the inhibition was 32.1% (active). For the molecule `Cc1cc(=O)c2ccc(NC(=O)c3ccccc3)cc2[nH]1`, the inhibition is 0.31%. For the molecule `CC(C)(C)C1CCC(OC(=O)CCC(=O)Nc2ccccc2)CC1` (stereo not drawn), the inhibition is 2.76%.

Turning to `FC(F)Oc1ccccc1NC(=S)Nc1cccc(Cl)c1Cl`, the inhibition is 0.43%.

`CCN(CC)C(=O)C1CCCN(Cc2cccc(Cl)c2)C1` (stereo not drawn): the inhibition was -1.5%. Then `COc1ccc(NC(=O)/C(Cl)=C(/Cl)S(=O)Cc2ccc(C)cc2)cn1` (stereo not drawn), with 57.8% (active); and `COC(=O)c1c(C)[nH]c(C)c1-c1ccc([N+](=O)[O-])cc1`, with -0.44%; and `CC(C)Oc1c(Br)cc(Br)cc1/C=N/NC(N)=S`, with 31.4% (active). `COc1ccc(NC(=O)C2Cc3c(-c4ccc5c(c4)OCO5)ccnc3O2)cn1` (stereo not drawn): the inhibition is -23.9%. For `O=C(Nc1ccccc1C(=O)N1CCCCCC1)c1ccccc1Cl`, the inhibition was 2.65%.

For the molecule `O=C1c2ccccc2S(=O)(=O)c2cc(N3CCN(c4ccccn4)CC3)ccc21`, the inhibition was 11.1%. `CC(=O)Nc1ccc(S(=O)(=O)N2CCn3cccc3C2C)cc1` (stereo not drawn): the inhibition is 1.62%. Regarding `Cc1cccc(-c2cnc(C(O)c3ccc4ccccc4c3)[nH]2)c1` (stereo not drawn), the inhibition was 5.06%.

For `CC(=O)Oc1ccc(-c2cccc(C(=O)N3CCCCC3)c2)cc1`, the inhibition is -4.05%. Then `O=C(NC1=CC(=O)c2ccccc2C1=O)c1ccccc1`, with 34.6% (active). Regarding `CCOC(=O)COc1nc(C)cc(C(F)(F)F)c1C#N`, the inhibition is -2.8%. On to `CC(=O)CSc1nc(CCc2ccccc2)c(C#N)c(=O)[nH]1`, for which the inhibition was 7.06%.

On to `O=C(Nc1ccccc1Cl)/C(Cl)=C(\Cl)S(=O)c1ccccc1` (stereo not drawn), for which the inhibition is 34.9% (active). With `C[C@@H](NC(=O)c1nc[nH]c1C(=O)N1CCN(C(=O)OC(C)(C)C)CC1)c1ccccc1`, the inhibition was 15.2%. Then `NC(=O)c1ccc(NC(=O)COC(=O)c2c3c(nc4ccccc24)/C(=C\c2ccc4c(c2)OCO4)CCC3)cc1`, with -10%. On to `Cc1ccc(S(=O)(=O)Nc2nc(C)cc(-n3nc(C)cc3C)n2)cc1`, for which the inhibition is 14.3%. For `COc1ccc(/C=C/C(=O)c2c(O)cc(OC)cc2OC)cc1`, the inhibition is -19.9%. With `Cc1ccc(NC(=O)c2c(NC(=O)CCC(=O)O)sc3c2CCCCC3)cc1`, the inhibition was 32% (active). For the molecule `O=C(COC(=O)c1c2c(nc3ccccc13)CCCC2)c1ccc(Br)s1`, the inhibition is 33.9% (active). As for `CCCC/C(C)=N/NC(=O)NC1CCCCC1`, the inhibition was 6.08%. Then `COc1ccc(S(=O)(=O)NC(=O)C2(C)CCN2C(=O)c2ccccc2CCc2ccccc2)cc1` (stereo not drawn), with -3.11%; and `COc1ccc2oc(N)nc2c1`, with -3.46%; and `CCOC(=O)C(C)n1cnc2sc(C)c(C)c2c1=O` (stereo not drawn), with 31.2% (active).

Consider `COC(=O)[C@]1(CC(C)C)N[C@H](c2ccc(SC3CCCCC3)cc2)[C@@H]2C(=O)N(C)C(=O)[C@@H]21`, for which the inhibition is 4.32%. On to `NC1=NC(=O)C(Cc2cccc(Cl)c2)S1` (stereo not drawn), for which the inhibition was 6.88%. As for `[O-][n+]1onc2c1CCc1[nH]c(-c3ccccc3)nc1-2`, the inhibition was 2.02%.

With `COc1ccc(CCNC(=O)COC(=O)c2ncc(Cl)c(Cl)c2Cl)cc1OC`, the inhibition was 14.8%. For `CCCCCOc1ccc(/C=C/C(=O)NCCc2nc3ccccc3[nH]2)cc1OC` the value was 6.2%; for `CC(=O)c1ccccc1NC(=O)COC(=O)C1COc2ccccc2O1` (stereo not drawn), 16.3%. For the molecule `CCC1CCCCN1C(=S)Nc1ccc(S(=O)(=O)Nc2ncccn2)cc1` (stereo not drawn), the inhibition is -1.16%.

As to `CCCNc1ncnc2sc(C)c(C)c12`, the inhibition was -9.19%.

As for `Cc1ccc(NC(=O)CCCNC(=O)c2ccc(Cl)cc2)cc1S(=O)(=O)N1CCOCC1`, the inhibition is -7.04%. Take `CCC1CCCCN1CCCNC(=O)c1cc2c(Cl)nc3ccccc3c2s1` (stereo not drawn): the inhibition is -9.04%.

Take `CCn1c2ccccc2c2cc(NC(=S)N3CCOCC3)ccc21`: the inhibition is -0.62%.

In the case of `Cc1ccc(C(C(=O)NCC2CCCO2)N(C(=O)c2snc(C(N)=O)c2N)c2ccc(C(C)C)cc2)o1` (stereo not drawn), the inhibition was 29.1% (active). For the molecule `Cc1cccc(OCC(O)Cn2c(N3CCCCC3)nc3c2c(=O)[nH]c(=O)n3C)c1` (stereo not drawn), the inhibition is 32.4% (active). As for `COC(=O)c1ccc(Sc2ccc(F)cc2)c(N)c1`, the inhibition is -11.2%.

For the molecule `Cc1cc(C)cc(NC(=S)NCCc2c[nH]c3ccccc23)c1`, the inhibition is 7.21%. Regarding `COc1cccc(CSc2nc3nc(C)cc(C)n3n2)c1`, the inhibition was -3.34%. Then `O=C(CCc1nnc(Cc2ccc3c(c2)OCO3)o1)NCCc1ccccc1Cl`, with 2.77%; and `COc1ccc(CCNC(=O)CN2C(=O)COc3ccc(S(=O)(=O)N4CCCC4)cc32)cc1OC`, with 3.63%; and `O=C(COC(=O)c1cnc(Cl)c(Cl)c1)NCc1ccco1`, with 10.1%. On to `Cn1c(=O)c2c(nc(N3CCCCCC3)n2CC(O)COc2ccc(Cl)cc2)n(C)c1=O` (stereo not drawn), for which the inhibition is 19.6%. Then `CN(C)C(CNC(=O)CCCOc1ccccc1)c1ccco1` (stereo not drawn), with 29.7% (active); and `Cc1ccc(C)c(NS(=O)(=O)c2ccc(OCC(=O)NCc3cccnc3)cc2)c1`, with -2.79%; and `Cc1ccc(C)c(OCCC(=O)OCC(=O)c2ccc3c(c2)NC(=O)CO3)c1`, with 2.21%. As for `CCOc1ccc(Nc2nc(Cl)nc(N3CCN(c4ccc(OC)cc4)CC3)n2)cc1`, the inhibition was 29.1% (active). For `NC(=O)c1ccc(NC(=O)COC(=O)C(Cc2ccccc2)NC(=O)c2ccccc2)cc1` (stereo not drawn) the value was 11%; for `COc1ccc(CCNC(=O)c2cnc(Cl)c(Cl)c2)cc1`, 29.6% (active). On to `Cc1cc(C(=O)N2CCN(c3ccccn3)CC2)c(C)o1`, for which the inhibition was -0.72%.

With `CCOC(=O)c1c(C(C#N)C#N)cc(C)nc1C`, the inhibition was 1.49%. Turning to `CC(C)=C(NC(=O)c1ccco1)C(=O)NCCc1nc2ccccc2[nH]1`, the inhibition is 2.22%.
